Published values from different studies.
Target: Serine/threonine-protein kinase 10 (STK10, Homo sapiens, UniProt O94804)

| SMILES | observed | technique | tested at | remaining binding [%] |
| --- | --- | --- | --- | --- |
| CN(C)C(=O)Cn1cc(-c2nc([C@@](C)(c3ccc(-c4cnc(N)nc4)cc3)C3CC3)no2)cn1 | cell-free assay | competition with immobilised ligand | 1 µM | 89 |
| Cc1cnc(Nc2ccc(C(=O)N3CCC(N4CCCC4)CC3)cc2)nc1-c1cc2ccccc2s1 | binding | competition with immobilised ligand | 1 µM | 14 |
| COc1cnc(Nc2cccc(S(N)(=O)=O)c2)nc1N1CCN(c2ccccc2)C(=O)C1 | binding | competition with immobilised ligand | 1 µM | 100 |
| CN(C)c1nccc(-c2cnc3ncccn23)n1 | binding | – | 1 µM | 100 |
| Nc1ncc2c(n1)-c1c([nH]c3ccc(C#CC4CC4)cc13)CCCC2 | binding | competition with immobilised ligand | 1 µM | 99 |
| c1cncc(-c2cccc(Nc3nccc(NC4CCCCC4)n3)c2)c1 | binding | competition with immobilised ligand | 10 µM | 38 |
| N[C@@H]1CCN(c2nccc(-c3cnn4ncccc34)n2)C1 | binding | – | 1 µM | 100 |
| O=C(O)[C@@H]1[C@@H](Cn2nnc3ccccc3c2=O)CC[C@H]1C(=O)c1ccc(OCCC2CCOCC2)cc1 | cell-free assay | competition with immobilised ligand | 1 µM | 84 |
| C[C@@H]1CCN(c2nccc(-c3cnn4ncccc34)n2)C1 | binding | – | 1 µM | 98 |
| CC(C)CC(=O)N1CCc2nc(-c3ccc(Br)cc3)nc(N(C)Cc3ccccc3)c2C1 | cell-free assay | competition with immobilised ligand | 0.1 µM | 100 |
| CN(C)c1nccc(-c2cnn3ncccc23)n1 | binding | – | 1 µM | 100 |
| COc1ncc2cc3ccccc3nc2c1C#N | cell-free assay | competition with immobilised ligand | 5 µM | 100 |
| O=C(c1ccc(Nc2ncc(Cl)c(-c3cc4ccccc4s3)n2)cc1)N1CCC(N2CCCC2)CC1 | binding | competition with immobilised ligand | 1 µM | 43 |
| c1cnn2ncc(-c3ccnc(N4CCC45COC5)n3)c2c1 | binding | – | 1 µM | 91 |
| Cc1c(NC(=O)c2cc(C(N)=O)nc3cc(F)ccc23)c(C(F)(F)F)nn1Cc1ccc(C(C)(C)C)cc1 | cell-free assay | competition with immobilised ligand | 1 µM | 88 |
| O=C(NCC1CCOCC1)c1n[nH]cc1NC(=O)c1c(F)cccc1F | binding | competition with immobilised ligand | 1 µM | 100 |
| CCCOc1ccc([C@H]2[C@H](C(=O)O)[C@@H](c3ccc4c(c3)OCO4)CN2CC(=O)Nc2c(CC)cccc2CC)cc1 | cell-free assay | competition with immobilised ligand | 1 µM | 97 |
| CC1CCCN1c1nccc(-c2cnn3ncccc23)n1 (centres unmarked) | binding | – | 1 µM | 96 |
| O=C(c1ccc(Nc2nccc(-c3cc4ccccc4s3)n2)cc1)N1CCC(N2CCCC2)CC1 | binding | competition with immobilised ligand | 1 µM | 58 |
| CC(=O)N1CCC(c2ccc(C(=O)NC3=NCCN3)cc2C(F)(F)F)CC1 | cell-free assay | competition with immobilised ligand | 1 µM | 100 |
